Bioassay records from PubChem BioAssay.
An excerpt weighted towards active compounds, which were near 3.6% of everything screened.
HCV NS3 hel inh – HCV NS3 helicase inhibition; NS3 helicase DNA unwinding, Cy5 molecular beacon fluorescence; inhibition, % at 10.9 µM; 290,000 tested, 0.56% active;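 active = inhibition above the mean of all tested compounds plus 3 SD, set per campaign, cut at about 35% in these data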;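 also: 0% = DMSO wells and 100% = thioflavine S control wells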
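System: NS3 helicase fragment of HCV / Schedule: 1 h at 25 °C / Control set: DMSO alone as 0% and 110 µM thioflavine S as 100% / Reagent: Cy5/quencher beacon DNA duplex and ATP to start / Technique: Cy5 fluorescence / Replication: singlicate / Evaluation: % inhibition of end-to-start signal ratio versus controls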
ZTA counter – counter-screen for EBNA-1 inhibitors: inhibitors of Epstein-Barr virus ZTA; ZTA-DNA binding, fluorescence polarization; inhibition, % at 11 µM; P03206; 320,000 tested, 0.15% active; AID 2234; in the data active = inhibition above about 33%
Target sequence (P03206 whole entry, looked up): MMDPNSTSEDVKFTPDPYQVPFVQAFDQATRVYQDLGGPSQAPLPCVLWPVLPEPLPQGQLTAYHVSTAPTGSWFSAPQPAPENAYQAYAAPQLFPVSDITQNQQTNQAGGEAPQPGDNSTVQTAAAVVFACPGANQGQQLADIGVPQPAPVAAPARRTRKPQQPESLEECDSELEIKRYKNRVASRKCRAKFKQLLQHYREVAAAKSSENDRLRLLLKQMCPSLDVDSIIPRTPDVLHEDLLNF
FGF22 binding – binders of recombinant human FGF22 by thermal shift. Q9HCT0. SYPRO orange fluorescence; percent of sucrose octasulfate shift, DMSO zero. activity (Tm shift, normalised), % at 9.99 µM. 340,000 tested, 1.5% active;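 active = mean Tm shift, scaled 0 neutral to 100 positive control, at about 1.3% or above, every replicate too, limit read from the data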
Target sequence (Q9HCT0 whole entry, looked up): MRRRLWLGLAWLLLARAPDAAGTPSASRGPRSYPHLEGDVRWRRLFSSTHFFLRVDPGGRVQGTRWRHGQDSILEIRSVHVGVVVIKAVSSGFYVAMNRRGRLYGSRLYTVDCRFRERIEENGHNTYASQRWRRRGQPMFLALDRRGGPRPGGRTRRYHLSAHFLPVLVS
GRIN3A LBD mod – modulators (binders) of human NR3A ligand-binding domain; NR3A LBD differential scanning fluorimetry, Tm shift; 0% = protein alone, 100% = glycine-bound protein; Tm shift relative to glycine control, % at 25 µM; 340,000 tested, 2.5% active; AID 1259313;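 active = melting temperature shift of at least 10% of the positive control shift, at one fixed dose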
DNA FID counter – counter-screen for HCV NS3 helicase inhibitors: DNA intercalator displacement. DNA fluorescent intercalator displacement, fluorescence. inhibition, % at 7.9 µM. 290,000 tested, 0.17% active. AID 1845; in the data active = inhibition above about 37%;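 also: 0% = vehicle and 100% = reference compound; higher means more ethidium bromide displaced from hairpin DNA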
EBNA-1 inh – blocks EBNA-1 binding to DNA | EBNA-1 DNA binding, fluorescence polarization | inhibition, % at 14.8 µM | 300,000 tested, 0.34% active; in the data active = inhibition above about 28%
* hit, by the source's call.

CC1=NNC(=O)C1CC(=O)N/N=C/C(C)=C/c1ccccc1 (configuration not stated) was read as HCV NS3 hel inh -13.3, ZTA counter 12.6, FGF22 binding -0.1, GRIN3A LBD mod -1.9, DNA FID counter -3.7 and EBNA-1 inh 9.5.
COc1ccccc1OCC(=O)Nc1ccc2c(c1)C(=O)N(CC1CCCO1)C2=O (configuration not stated) was read as HCV NS3 hel inh -2.8, ZTA counter -0.1, FGF22 binding 0.7, GRIN3A LBD mod 0.1, DNA FID counter -21.0 and EBNA-1 inh -7.8.
For CCOC(=O)CSc1ccc2ccccc2n1 the results were HCV NS3 hel inh -7.7, ZTA counter 9.8, FGF22 binding 43.4*, GRIN3A LBD mod -1.6, DNA FID counter -9.1 and EBNA-1 inh 1.1.
`N#C/C(=C/c1ccc(Br)s1)C(=O)NCCc1c[nH]c2ccccc12` gave HCV NS3 hel inh -2.2, ZTA counter 28.0, FGF22 binding 1.2, GRIN3A LBD mod 23.4*, DNA FID counter -0.7 and EBNA-1 inh 15.3.
For Cc1noc(C)c1NC(=O)N(C)C[C@@H]1Oc2ccc(NC(=O)C3CCCCC3)cc2C(=O)N([C@H](C)CO)C[C@H]1C the results were FGF22 binding -0.1.
`COC(=O)c1ccc(NC(=S)NCCc2ccccc2)cc1` gave HCV NS3 hel inh -1.9, ZTA counter 9.7, GRIN3A LBD mod 0.4, DNA FID counter -9.6 and EBNA-1 inh 4.1.
Screening N#Cc1nc(Nc2cccc(Cl)c2)c2ncn(C3CCCC3)c2n1 returned ZTA counter -0.1, FGF22 binding 0.1 and GRIN3A LBD mod 11.4*.
`O=C(NCCS(=O)(=O)N1CCN(c2ccccc2)CC1)c1ccc2c(c1)OCO2` gave ZTA counter 7.4, FGF22 binding -0.1, GRIN3A LBD mod 0.8 and EBNA-1 inh -9.2.
COc1ccc(NC(=O)c2cc(-c3cc(C)cc(C)c3O)n[nH]2)cc1Cl was read as HCV NS3 hel inh -5.4, ZTA counter 4.9, GRIN3A LBD mod 35.6*, DNA FID counter -3.6 and EBNA-1 inh 7.0.
Screening c1coc(CNC2CCCCC2)c1 returned HCV NS3 hel inh -6.9, ZTA counter -24.4, GRIN3A LBD mod -0.4, DNA FID counter -0.9 and EBNA-1 inh -6.4.
`O=C(/C=C/c1ccccc1Cl)NCc1ccccc1` gave HCV NS3 hel inh 0.3, ZTA counter -11.4, GRIN3A LBD mod -1.6, DNA FID counter -10.4 and EBNA-1 inh 1.1.
`CO[C@H]1CN(C)C(=O)c2cc(NC(=O)c3cccc(F)c3)ccc2OC[C@H](C)N(CC2CC2)C[C@H]1C` gave FGF22 binding -0.1.
CN(C)C(=O)C[C@H]1CC[C@H](NC(=O)C2CCOCC2)[C@@H](CO)O1 was read as FGF22 binding 0.2.
For Nc1c(S(=O)(=O)c2ccccc2)c2nc3ccccc3nc2n1/N=C/c1cccc(O)c1 the results were HCV NS3 hel inh -2.6, ZTA counter 18.0, GRIN3A LBD mod 25.2*, DNA FID counter 1.8 and EBNA-1 inh 1.8.
For CCN(CC)c1ccc(C(=O)NNC(=O)CCl)cc1 the results were HCV NS3 hel inh 8.0, ZTA counter 5.2, FGF22 binding 44.2*, GRIN3A LBD mod 0.8, DNA FID counter 0.2 and EBNA-1 inh 2.2.
`C[C@H]1CN([C@@H](C)CO)C(=O)c2cc(C#CC3(O)CCCC3)cnc2O[C@@H]1CN(C)Cc1ccccn1` gave FGF22 binding 0.3.
CCOc1ccccc1OCc1nn2c(COc3ccccc3)nnc2s1 was read as HCV NS3 hel inh -3.9, ZTA counter -2.6, GRIN3A LBD mod 14.2*, DNA FID counter -33.4 and EBNA-1 inh -4.0.
